Laboratory results taken from ChEMBL document CHEMBL1139875, “Discovery of 4-aminobutyric acid derivatives possessing anticonvulsant and antinociceptive activities: a hybrid pharmacophore approach” (2007).
Active and inactive are the calls of the source. No cut-off for these calls is given here.

What was measured:
Mus musculus [1] = test: Anticonvulsant activity in Swiss Albino mouse at 300 mg/kg, ip after 0.5 hr by MES test; assay type: functional, organism-based; design: dose 300 mg/kg
Outline: (§1)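 Mice (Swiss, 20-25 g) given i.p. doses of 30, 100 and 300 mg/kg under ADD program protocols, three per group, examined at 0.5 and 4 h in MES, scPTZ, scSTY or scPIC seizure tests. Value is the minimum dose protecting half or more of the mice.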

Mus musculus [2] = test: Anticonvulsant activity in Swiss Albino mouse at 300 mg/kg, ip after 4 hrs by MES test; assay type: functional, organism-based; design: dose 300 mg/kg; outline: as §1
Mus musculus [3] = test: Anticonvulsant activity in Swiss Albino mouse at 300 mg/kg, ip after 0.5 hr by scPTZ test; assay type: functional, organism-based; design: dose 300 mg/kg; outline: as §1
Mus musculus [4] = test: Anticonvulsant activity in Swiss Albino mouse at 100 mg/kg, ip after 0.5 hr by scSTY test; assay type: functional, organism-based; design: dose 100 mg/kg; outline: as §1
Mus musculus [5] = test: Anticonvulsant activity in Swiss Albino mouse at 300 mg/kg, ip after 4 hrs by scSTY test; assay type: functional, organism-based; design: dose 300 mg/kg; outline: as §1
Mus musculus [6] = test: Anticonvulsant activity in Swiss Albino mouse at 300 mg/kg, ip after 0.5 hr by scPIC test; assay type: functional, organism-based; design: dose 300 mg/kg; outline: as §1
Mus musculus [7] = test: Anticonvulsant activity in Swiss Albino mouse at 300 mg/kg, ip after 4 hrs by scPIC test; assay type: functional, organism-based; design: dose 300 mg/kg; outline: as §1
Mus musculus [8] = test: Neurotoxicity in Swiss Albino mouse at 300 mg/kg, ip after 0.5 hr by rotarod test; assay type: functional, organism-based; design: dose 300 mg/kg
Outline: (§2)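 Swiss mice (20-25 g) are trained on an accelerating rotorod (10 rpm, 3.2 cm rod), then injected i.p. at 30, 100 or 300 mg/kg, with three per group. Neurotoxicity means failure to keep equilibrium for at least 1 min in each of three trials, checked at 0.5 and 4 h. The value reported is the minimum dose affecting half or more of the mice.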

Mus musculus [9] = test: Neurotoxicity in Swiss Albino mouse at 300 mg/kg, ip after 4 hrs by rotarod test; assay type: functional, organism-based; design: dose 300 mg/kg; outline: as §2
Mus musculus [10] = test: Analgesic activity in Swiss Albino mouse assessed as number of acetic acid-induced writhing per 30 min after 100 mg/kg, ip; assay type: functional; conditions: route intraperitoneal
Outline: (§3)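 Mice in groups of six dosed i.p. at 100 mg/kg, controls receiving 30% v/v PEG 400 in water. Writhing induced by i.p. 0.1 mL of 3% v/v acetic acid 1 h after drug. Writhes (abdominal stretch with at least one hind limb extended) counted over 30 min; % inhibition calculated. Mean ± SEM, Student's t test.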

Mus musculus [11] = test: Analgesic activity in Swiss Albino mouse assessed as inhibition of acetic acid-induced writhing responses at 100 mg/kg, ip; assay type: functional; conditions: route intraperitoneal; outline: as §3
Rattus norvegicus [12] = test: Effect on spontaneous pain in Sprague-Dawley rat CCI model assessed as duration of paw withdrawal at 100 mg/kg, ip after 0.5 hr; assay type: functional; conditions: route intraperitoneal
Outline: (§4)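 CCI rats (n = 4) dosed 100 mg/kg i.p. (vehicle 30% v/v PEG 400 in water). After 10 min acclimatization in a cage 5 cm above ground, cumulative time the ipsilateral paw was held off the floor over 5 min recorded, excluding locomotion lifts. Mean ± SEM; ANOVA/Bonferroni versus predrug.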

Rattus norvegicus [13] = test: Effect on spontaneous pain in Sprague-Dawley rat CCI model assessed as duration of paw withdrawal at 100 mg/kg, ip after 1 hr; assay type: functional; conditions: route intraperitoneal; outline: as §4
Rattus norvegicus [14] = test: Effect on spontaneous pain in Sprague-Dawley rat CCI model assessed as duration of paw withdrawal at 100 mg/kg, ip after 1.5 hrs; assay type: functional; conditions: route intraperitoneal
Outline: (§5)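 Unilateral CCI of sciatic nerve (Bennett and Xie) in Sprague-Dawley rats under i.p. pentobarbital sodium (65 mg/kg). Spontaneous pain is scored over 5 min after 10 min acclimatization, as cumulative time the ipsilateral paw is held off the floor. Paw lifts from locomotion or repositioning are excluded. Drug is given at 100 mg/kg i.p. with 30% v/v PEG 400 vehicle. Mean ± SEM, n = 4, compared with predrug by ANOVA/Bonferroni.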

Rattus norvegicus [15] = test: Effect on spontaneous pain in Sprague-Dawley rat CCI model assessed as duration of paw withdrawal at 100 mg/kg, ip after 2 hrs; assay type: functional; conditions: route intraperitoneal; outline: as §5
Rattus norvegicus [16] = test: Anti-dynamic allodynia effect in Sprague-Dawley rat SNL model assessed as latency to paw withdrawal 100 mg/kg, ip after 0.5 hr; assay type: functional; conditions: route intraperitoneal
Outline: (§6)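 Left L5 spinal nerve ligation rats, tested preoperatively and 9 days postoperatively, then given 100 mg/kg i.p. (vehicle 30% v/v PEG 400 in water). After 10 min acclimatization, plantar surface of affected paw stroked mildly with a cotton-bud; paw lift response recorded. n = 4; retested 0.5-2.5 h post-dose.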

Rattus norvegicus [17] = test: Anti-dynamic allodynia effect in Sprague-Dawley rat SNL model assessed as latency to paw withdrawal 100 mg/kg, ip after 1 hr; assay type: functional; conditions: route intraperitoneal; outline: as §6
Rattus norvegicus [18] = test: Anti-dynamic allodynia effect in Sprague-Dawley rat SNL model assessed as latency to paw withdrawal 100 mg/kg, ip after 1.5 hrs; assay type: functional; conditions: route intraperitoneal; outline: as §6
Rattus norvegicus [19] = test: Anti-dynamic allodynia effect in Sprague-Dawley rat SNL model assessed as latency to paw withdrawal 100 mg/kg, ip after 2 hrs; assay type: functional; conditions: route intraperitoneal; outline: as §6
Rattus norvegicus [20] = test: Anti-dynamic allodynia effect in Sprague-Dawley rat SNL model assessed as latency to paw withdrawal 100 mg/kg, ip after 2.5 hrs; assay type: functional; conditions: route intraperitoneal; outline: as §6
Rattus norvegicus [21] = test: Anti-cold allodynia effect in Sprague-Dawley rat SNL model assessed as duration of paw withdrawal 100 mg/kg, ip after 0.5 hr; assay type: functional; conditions: route intraperitoneal
Outline: (§7)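 Left L5 spinal nerve ligation under pentobarbital (65 mg/kg i.p.). Allodynic rats dosed i.p. 100 mg/kg, vehicle 30% v/v PEG 400 in water. Acetone (100-200 µL) misted onto midplantar affected paw after 10 min acclimatization; paw withdrawal duration, mean of three samples at least 3 min apart; n = 4 rats.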

Rattus norvegicus [22] = test: Anti-cold allodynia effect in Sprague-Dawley rat SNL model assessed as duration of paw withdrawal 100 mg/kg, ip after 1 hrs; assay type: functional; conditions: route intraperitoneal; outline: as §7
Rattus norvegicus [23] = test: Anti-cold allodynia effect in Sprague-Dawley rat SNL model assessed as duration of paw withdrawal 100 mg/kg, ip after 1.5 hrs; assay type: functional; conditions: route intraperitoneal; outline: as §7
Rattus norvegicus [24] = test: Anti-cold allodynia effect in Sprague-Dawley rat SNL model assessed as duration of paw withdrawal 100 mg/kg, ip after 2 hrs; assay type: functional; conditions: route intraperitoneal; outline: as §7
Rattus norvegicus [25] = test: Anti-cold allodynia effect in Sprague-Dawley rat SNL model assessed as duration of paw withdrawal 100 mg/kg, ip after 2.5 hrs; assay type: functional; conditions: route intraperitoneal; outline: as §7
Rattus norvegicus [26] = test: Effect on spontaneous pain in Sprague-Dawley rat CCI model assessed as duration of paw withdrawal at 100 mg/kg, ip after 2.5 hrs; assay type: functional; conditions: route intraperitoneal; outline: as §5
Rattus norvegicus [27] = test: Antihyperalgesic effects in Sprague-Dawley rat SNL model assessed as duration of paw withdrawal at 100 mg/kg, ip after 0.5 hr, ip; assay type: functional; conditions: route intraperitoneal
Outline: (§8)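 L5 SNL rats (n = 4), dosed 100 mg/kg i.p. (vehicle 30% v/v PEG 400 in water). Pin-prick to midplantar ipsilateral left hindpaw; withdrawal duration, mean of three responses; ≥2 s defined abnormal. Mean ± SEM; one-way ANOVA with Bonferroni versus predrug.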

Rattus norvegicus [28] = test: Antihyperalgesic effects in Sprague-Dawley rat SNL model assessed as duration of paw withdrawal at 100 mg/kg, ip after 1 hr, ip; assay type: functional; conditions: route intraperitoneal; outline: as §8
Rattus norvegicus [29] = test: Antihyperalgesic effects in Sprague-Dawley rat SNL model assessed as duration of paw withdrawal at 100 mg/kg, ip after 1.5 hrs, ip; assay type: functional; conditions: route intraperitoneal; outline: as §8
Rattus norvegicus [30] = test: Antihyperalgesic effects in Sprague-Dawley rat SNL model assessed as duration of paw withdrawal at 100 mg/kg, ip after 2 hrs, ip; assay type: functional; conditions: route intraperitoneal; outline: as §8
Rattus norvegicus [31] = test: Antihyperalgesic effects in Sprague-Dawley rat SNL model assessed as duration of paw withdrawal at 100 mg/kg, ip after 2.5 hrs, ip; assay type: functional; conditions: route intraperitoneal; outline: as §8
Rattus norvegicus [32] = species on record: Rattus norvegicus; test: Anti-dynamic allodynic effect in Sprague-Dawley rat CCI model assessed as latency to paw withdrawal after 0.5 hr; assay type: functional
Outline: (§9)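 Rats with sciatic nerve chronic constriction injury (pentobarbital 65 mg/kg i.p. anaesthesia), baseline and day 9 testing, then drug per randomization table. After 10 min acclimatization, affected plantar surface stroked mildly with a cotton-bud; paw lift recorded. n = 4; retested 0.5-2.5 h post-dose.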

Rattus norvegicus [33] = species on record: Rattus norvegicus; test: Anti-dynamic allodynic effect in Sprague-Dawley rat CCI model assessed as latency to paw withdrawal after 1 hr; assay type: functional; outline: as §9
Rattus norvegicus [34] = species on record: Rattus norvegicus; test: Anti-dynamic allodynic effect in Sprague-Dawley rat CCI model assessed as latency to paw withdrawal after 1.5 hr; assay type: functional; outline: as §9
Rattus norvegicus [35] = species on record: Rattus norvegicus; test: Anti-dynamic allodynic effect in Sprague-Dawley rat CCI model assessed as latency to paw withdrawal after 2 hr; assay type: functional; outline: as §9
Rattus norvegicus [36] = species on record: Rattus norvegicus; test: Anti-dynamic allodynic effect in Sprague-Dawley rat CCI model assessed as latency to paw withdrawal after 2.5 hr; assay type: functional; outline: as §9

With `C/C(=N\NC(=O)NCCCC(=O)O)c1ccccc1` the Activity (Mus musculus [1]) was “inactive”, the Activity (Mus musculus [2]) was “inactive” and the Activity (Mus musculus [3]) was “inactive”. For the same compound, the Activity (Mus musculus [4]) was “Active”, the Activity (Mus musculus [5]) was “Active” and the Activity (Mus musculus [6]) was “Active”. The Activity (Mus musculus [7]) was “Active”, the Activity (Mus musculus [8]) was “inactive” and the Activity (Mus musculus [9]) was “inactive”. For the same compound, the Activity (Mus musculus [10]) was 33.7, the inhibition in vivo at 100 mg/kg (Mus musculus [11]) was 82% and the Activity (Rattus norvegicus [12]) was 13.2 s. For the same compound, the Activity (Rattus norvegicus [13]) was 18.8 s, the Activity (Rattus norvegicus [14]) was 18.3 s and the Activity (Rattus norvegicus [15]) was 12.9 s. It also gave an Activity (Rattus norvegicus [16]) of 8.7 s, an Activity (Rattus norvegicus [17]) of 7.2 s and an Activity (Rattus norvegicus [18]) of 9.2 s. The Activity (Rattus norvegicus [19]) was 12.2 s, the Activity (Rattus norvegicus [20]) was 11.88 s and the Activity (Rattus norvegicus [21]) was 17.9 s. It also gave an Activity (Rattus norvegicus [22]) of 12.8 s, an Activity (Rattus norvegicus [23]) of 11.7 s and an Activity (Rattus norvegicus [24]) of 10.9 s. For the same compound, the Activity (Rattus norvegicus [25]) was 4.8 s, the Activity (Rattus norvegicus [26]) was 10.6 s and the Activity (Rattus norvegicus [27]) was 23.2 s. It also gave an Activity (Rattus norvegicus [28]) of 27.6 s, an Activity (Rattus norvegicus [29]) of 18.7 s and an Activity (Rattus norvegicus [30]) of 16.7 s. It also gave an Activity (Rattus norvegicus [31]) of 17.3 s, an Activity (Rattus norvegicus [32]) of 14.8 s and an Activity (Rattus norvegicus [33]) of 10.2 s. It also gave an Activity (Rattus norvegicus [34]) of 13.3 s, an Activity (Rattus norvegicus [35]) of 12.1 s and an Activity (Rattus norvegicus [36]) of 14.5 s.
